Like-named read-outs stand apart in the source and are kept apart here.

The target in data set [1] is serotonin 2A (5-HT2A) receptor (Homo sapiens, UniProt P28223). The data set can be described thus: 5-HT2A receptor antagonist IC50 determination. The data set is classed as cell-based.
For a further data set, the target named is T1, hGlyT2^WT (Homo sapiens, UniProt Q9Y345).
T1 sequence (Q9Y345 1-797): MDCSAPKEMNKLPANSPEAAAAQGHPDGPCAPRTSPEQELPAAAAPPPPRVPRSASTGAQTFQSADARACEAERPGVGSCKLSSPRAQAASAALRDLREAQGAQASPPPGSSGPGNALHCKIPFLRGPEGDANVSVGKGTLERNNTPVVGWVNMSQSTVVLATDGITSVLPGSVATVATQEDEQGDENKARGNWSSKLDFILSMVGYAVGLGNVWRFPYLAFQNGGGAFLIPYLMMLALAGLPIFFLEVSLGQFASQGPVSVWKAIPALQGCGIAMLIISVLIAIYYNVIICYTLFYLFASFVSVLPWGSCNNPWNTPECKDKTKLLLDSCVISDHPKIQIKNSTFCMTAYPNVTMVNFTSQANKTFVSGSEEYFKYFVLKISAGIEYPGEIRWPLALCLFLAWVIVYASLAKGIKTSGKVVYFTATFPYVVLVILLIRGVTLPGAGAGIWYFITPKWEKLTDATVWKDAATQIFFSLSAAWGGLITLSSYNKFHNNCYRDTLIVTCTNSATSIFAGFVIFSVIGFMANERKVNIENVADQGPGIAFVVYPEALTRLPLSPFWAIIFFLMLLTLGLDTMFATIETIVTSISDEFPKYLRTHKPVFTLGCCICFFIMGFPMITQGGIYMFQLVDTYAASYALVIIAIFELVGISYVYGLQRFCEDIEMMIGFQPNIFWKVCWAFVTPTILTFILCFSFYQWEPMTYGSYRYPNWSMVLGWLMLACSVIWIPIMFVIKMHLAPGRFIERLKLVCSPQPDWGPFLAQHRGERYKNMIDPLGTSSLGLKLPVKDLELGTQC
The data set is classed as cell-based.

For a further data set, the system named is naïve mice. As to the kind of experiment: Accelerating rotarod, motor coordination in naïve mice. The data set is classed as in vivo, mouse. In a few lines:
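Naïve mice trained for 3 days on an accelerating rotarod with large cylinders (3 sessions/day at 30-min intervals, 5 min acclimatisation each day), speed rising from 4 to 20 rpm over 180 s. Test compound given i.p. in 5% Solutol in PBS. Tested at t = 0 and 30, 60, 90, 120 and 180 min post-dose. Performance normalised to % baseline.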

The subject of the next data set is naïve, uninjured mice. As to the kind of experiment: Respiratory function by whole-body plethysmography. The data set is classed as in vivo, mouse. In a few lines:
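Whole-body plethysmography on naïve, uninjured mice in two parallel chambers linked to a pressure transducer. Mice briefly removed for injection, then returned. Breathing recorded for 5 min at 30, 60, 90, 120 and 180 min post-injection. Frequency, tidal volume and minute volume averaged and normalised to % baseline. […] Two-way ANOVA with Dunnett's test.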

serotonin 2A (5-HT2A) receptor, sequence (P28223 whole entry, species assumed): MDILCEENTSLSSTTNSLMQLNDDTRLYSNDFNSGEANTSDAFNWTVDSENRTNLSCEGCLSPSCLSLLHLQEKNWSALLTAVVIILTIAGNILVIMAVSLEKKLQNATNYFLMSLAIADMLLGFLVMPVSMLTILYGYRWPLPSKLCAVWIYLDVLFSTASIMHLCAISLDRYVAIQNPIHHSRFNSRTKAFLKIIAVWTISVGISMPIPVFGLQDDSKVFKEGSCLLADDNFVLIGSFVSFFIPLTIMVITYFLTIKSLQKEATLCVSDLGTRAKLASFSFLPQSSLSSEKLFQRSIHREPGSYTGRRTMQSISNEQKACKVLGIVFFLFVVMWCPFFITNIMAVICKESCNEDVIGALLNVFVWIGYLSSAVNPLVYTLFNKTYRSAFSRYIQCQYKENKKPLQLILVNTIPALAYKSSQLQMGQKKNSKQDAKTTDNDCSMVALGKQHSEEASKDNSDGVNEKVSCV

`CN(C)C1(CNC(=O)c2ccc3c(c2)CCN3C(=O)c2ccccc2)CCOCC1` [RPI-GLYT2–82, 1-benzoyl-N-((4-(dimethylamino)tetrahydro-2H-pyran-4-yl)methyl)indoline-5-carboxamide]: the half-maximal inhibitory concentration (IC50) turned out to be 1.9 µM in data set [1]; 0.55 µM against hGlyT2^WT; 0.554 µM on hGlyT2^WT (IC50, inhibition of glycine transport currents, hGlyT2^WT, Xenopus oocytes, currents generated by EC50 (30 μM) glycine, n = 5). The “Adverse neuromotor effects or muscle weakness (rotarod, grip strength, sedation)” value with naïve mice (50 mg/kg analgesic dose) is given as “not associated with adverse neuromotor effects or muscle weakness”. Moreover, the Rotarod performance entry in the data set on naïve mice (250 mg/kg) is “transient reduction in rotarod performance”. Further, the “Initial reduction in baseline rotarod performance” value in the data set with naïve mice (250 mg/kg i.p., restored over the 90-minute time course) is listed as 61%. Moreover, the “Respiration frequency, minute volume (MVb), tidal volume (TVb)” value in the data set with naïve, uninjured mice (50 mg/kg) is recorded as “did not change”. Also, in the data set with naïve, uninjured mice (250 mg/kg, frequency and MVb first hour, TVb first 30 minutes), the “Respiratory frequency, MVb and TVb” value is reported as “transient changes”.
